The subject of test [1] is Influenza A virus. Briefly: Antiviral activity against Influenza A virus A/WSN/33(H1N1) infected in dog MDCK cells preincubated with virus for 15 mins followed by cells addition measured at 36 hrs post infection. Particulars: A/WSN/1933(H1N1). It is filed as functional, organism-based.
In test [2] the test system is Influenza A virus. Briefly: Antiviral activity against Influenza A virus A/WSN/33(H1N1) infected in MDCK cells at 100 uM preincubated with virus for 15 mins followed by cells addition measured at 36 hrs post infection. It is filed as functional, A/WSN/1933(H1N1). A digest of the protocol:
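MDCK canine kidney cells grown in DMEM and infected with influenza A/WSN/33 (H1N1). Compounds screened at 100 μM. Oseltamivir phosphate served as the positive control.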

Each structure is given as a SMILES string. pIC50: −log10 of the molar value.

With `C[C@]1(C(=O)O)CC[C@@]2(C)CC[C@@]3(C)C(=CC(=O)[C@H]4[C@]5(C)CC[C@@H](O[C@H]6O[C@@H](C(=O)O)[C@H](O)[C@@H](O)[C@@H]6O[C@H]6O[C@@H](C(=O)O)[C@H](O)[C@@H](O)[C@@H]6O)[C@@](C)(CO)[C@H]5CC[C@@]43C)[C@@H]2C1`, the pIC50 (as a rule, the IC50 on a negative log10 scale, so that one unit is a factor of ten) in test [1] is 4.40. The compound further yielded an Activity in test [2] of 47%.
The like results for `CC1(C)[C@@H](O[C@@H]2O[C@H](C(=O)O)[C@@H](O)[C@H](O)[C@H]2O[C@@H]2O[C@H](C(=O)O)[C@@H](O)[C@H](O)[C@H]2O)CC[C@]2(C)C3=CC=C4[C@H]5C[C@@](C)(C(=O)O)CC[C@]5(C)CC[C@@]4(C)[C@]3(C)CC[C@@H]12` were, in that order, 4.40 and 47%.
In the same order, the values of `CC(=O)O[C@H]1C[C@@](C)(C(=O)O)C[C@H]2C3=CC(=O)[C@H]4[C@]5(C)CC[C@@H](O[C@@H]6O[C@H](C(=O)O)[C@@H](O)[C@H](O)[C@H]6O[C@H]6OC[C@H](O)[C@@H](O)[C@@H]6O[C@H]6O[C@H](C)[C@@H](O)[C@H](O)[C@@H]6O)C(C)(C)[C@H]5CC[C@]4(C)[C@@]3(C)CC[C@]12C` are 4.40 and 47%.
The like results for `CC(=O)O[C@@H]1C[C@](C)(C(=O)O)C[C@@H]2C3=CC(=O)[C@@H]4[C@@]5(C)CC[C@H](O[C@H]6O[C@@H](C(=O)O)[C@H](O)[C@@H](O)[C@@H]6O[C@H]6O[C@@H](C(=O)O)[C@H](O)[C@@H](O)[C@@H]6O)C(C)(C)[C@@H]5CC[C@@]4(C)[C@]3(C)CC[C@]21C` were, in that order, 4.40 and 47%.
Turning to `CC1(C)[C@H]2CC[C@@]3(C)[C@@H](C(=O)C=C4[C@@H]5C[C@]6(C)C[C@@H](COC6=O)[C@@]5(C)CC[C@@]43C)[C@]2(C)CC[C@H]1O[C@@H]1O[C@H](C(=O)O)[C@@H](O)[C@H](O)[C@H]1O[C@@H]1O[C@H](C(=O)O)[C@@H](O)[C@H](O)[C@H]1O`, the negative logarithm of the IC50 (pIC50) in test [1] is 4.40. Further, the Activity in test [2] worked out at 47%.
On to `CCOC(=O)C1=C[C@@H](OC(CC)CC)[C@H](NC(C)=O)[C@@H](N)C1` [OSELTAMIVIR PHOSPHATE], for which, in test [1], the negative logarithm of the IC50 (pIC50) is 4.34.
On to `CC(=O)O[C@@H]1C[C@](C)(C(=O)O)C[C@@H]2C3=CC(=O)[C@@H]4[C@@]5(C)CC[C@H](O[C@@H]6O[C@H](C(=O)O)[C@@H](O)[C@H](O)[C@H]6O[C@@H]6O[C@H](C(=O)O)[C@H](O)[C@H](O)[C@H]6O)C(C)(C)[C@@H]5CC[C@@]4(C)[C@]3(C)CC[C@]21C`, for which, in test [1], the negative-log IC50 (pIC50) is 4.40. Besides, in test [2], the Activity is listed as 47%.
For the compound `CC1(C)[C@@H](O[C@H]2O[C@H](C(=O)O)[C@@H](O)[C@H](O)[C@H]2O[C@@H]2O[C@H](C(=O)O)[C@@H](O)[C@H](O)[C@H]2O)CC[C@]2(C)[C@H]3C(=O)C=C4[C@@H]5C[C@@](C)(C(=O)O)CC[C@]5(C)CC[C@@]4(C)[C@]3(C)CC[C@@H]12` [GLYCYRRHIZIN], the pIC50 in test [1] is 4.40. For the same compound, the Activity in test [2] amounted to 47%.
In the same order, the values of `CC1(C)[C@@H](O[C@@H]2O[C@H](C(=O)O)[C@@H](O)[C@H](O)[C@H]2O[C@@H]2O[C@H](C(=O)O)[C@@H](O)[C@H](O)[C@H]2O)CC[C@]2(C)[C@H]3C(=O)C=C4[C@H]5C[C@@](C)(C=O)CC[C@]5(C)CC[C@@]4(C)[C@]3(C)CC[C@@H]12` are 4.40 and 47%.
For `CC(C)(O)CCc1c(O)cc2occ(-c3ccc(O)c(O)c3)c(=O)c2c1O`, the Activity in test [2] is more than 30%.
`CC1(C)[C@@H](O[C@@H]2O[C@H](C(=O)O)[C@@H](O)[C@H](O)[C@H]2O[C@@H]2O[C@H](C(=O)O)[C@@H](O)[C@H](O)[C@H]2O)CC[C@]2(C)[C@H]3C(=O)C=C4[C@H]5C[C@@](C)(CO)C[C@@H](O)[C@]5(C)CC[C@@]4(C)[C@]3(C)CC[C@@H]12`: the negative-log IC50 (pIC50) in test [1] is 4.40. The compound also registered an Activity in test [2] of 47%.
As to `CC(=O)O[C@@H]1C[C@](C)(C(=O)O)C[C@@H]2C3=CC(=O)[C@@H]4[C@@]5(C)CC[C@H](O[C@@H]6O[C@H](C(=O)O)[C@@H](O)[C@H](O)[C@H]6O[C@@H]6O[C@H](C(=O)O)[C@@H](O)[C@H](O)[C@H]6O)[C@](C)(CO)[C@@H]5CC[C@@]4(C)[C@]3(C)CC[C@]21C`, the negative-log IC50 (pIC50) in test [1] was 4.40. In addition, in test [2], the Activity amounted to 47%.
The like results for `CC1(C)[C@@H](O[C@@H]2O[C@H](C(=O)O)[C@@H](O)[C@H](O)[C@H]2O[C@@H]2OC[C@H](O)[C@H](O)[C@H]2O)CC[C@]2(C)[C@H]3C(=O)C=C4[C@H]5C[C@@](C)(C(=O)O)CC[C@]5(C)CC[C@@]4(C)[C@]3(C)CC[C@@H]12` were, in that order, 4.40 and 47%.
The like results for `C[C@@H]1[C@@H](O[C@@H]2O[C@H](C(=O)O)[C@@H](O)[C@H](O)[C@H]2O[C@@H]2O[C@H](C(=O)O)[C@@H](O)[C@H](O)[C@H]2O)CC[C@]2(C)[C@H]3CC=C4[C@H]5C[C@@](C)(C(=O)O)CC[C@]5(C)CC[C@@]4(C)[C@]3(C)CC[C@@H]12` were, in that order, 4.40 and 47%.
Regarding `CC1(C)[C@@H](O[C@@H]2O[C@H](C(=O)O)[C@@H](O)[C@H](O)[C@H]2O[C@@H]2O[C@H](C(=O)O)[C@@H](O)[C@H](O)[C@H]2O)CC[C@]2(C)[C@H]3C=CC4=C5C[C@@](C)(C(=O)O)CC[C@]5(C)CC[C@@]4(C)[C@]3(C)CC[C@@H]12`, the pIC50 in test [1] was 4.40. Further, the Activity in test [2] came to 47%.
In the same order, the values of `CC1(C)[C@@H](O[C@@H]2O[C@H](C(=O)O)[C@@H](O)[C@H](O[C@@H]3O[C@H](C(=O)O)[C@@H](O)[C@H](O)[C@H]3O)[C@H]2O)CC[C@]2(C)[C@H]3C(=O)C=C4[C@H]5C[C@@](C)(C(=O)O)CC[C@]5(C)CC[C@@]4(C)[C@]3(C)CC[C@@H]12` are 4.40 and 47%.
In the same order, the values of `CC1(C)[C@@H](O[C@@H]2O[C@H](C(=O)O)[C@@H](O)[C@H](O)[C@H]2O[C@@H]2O[C@H](C(=O)O)[C@@H](O)[C@H](O)[C@H]2O)CC[C@]2(C)[C@H]3C(=O)C=C4[C@H]5C[C@](C)(C(=O)O)CC[C@]5(C)CC[C@@]4(C)[C@]3(C)CC[C@@H]12` are 4.40 and 47%.
Compound `CC(=O)O[C@H]1C[C@@](C)(C(=O)O)C[C@H]2C3=CC(=O)[C@H]4[C@]5(C)CC[C@@H](O[C@@H]6O[C@H](C(=O)O)[C@H](O)[C@H](O)[C@H]6O[C@H]6O[C@@H](CO)[C@H](O)[C@@H](O)[C@@H]6O[C@H]6O[C@H](C)[C@@H](O)[C@H](O)[C@@H]6O)C(C)(C)[C@H]5CC[C@]4(C)[C@@]3(C)CC[C@]12C` gave a negative-log IC50 (pIC50) in test [1] of 4.40. The same compound displayed an Activity in test [2] of 47%.
The compound `C[C@@H]1O[C@@H](O[C@H]2[C@H](O[C@@H]3[C@@H](O[C@@H]4CC[C@]5(C)[C@H](CC[C@@]6(C)[C@H]5C(=O)C=C5[C@@H]7C[C@]8(C)C[C@@H](COC8=O)[C@@]7(C)CC[C@@]56C)C4(C)C)O[C@@H](C(=O)O)[C@H](O)[C@H]3O)O[C@H](C(=O)O)[C@@H](O)[C@@H]2O)[C@H](O)[C@H](O)[C@H]1O` showed a pIC50 in test [1] of 4.40. Besides, the Activity in test [2] is reported as 47%.
The like results for `CC(=O)O[C@@H]1C[C@](C)(C=O)C[C@@H]2C3=CC(=O)[C@@H]4[C@@]5(C)CC[C@H](O[C@@H]6O[C@H](C(=O)O)[C@@H](O)[C@H](O)[C@H]6O[C@@H]6O[C@H](C(=O)O)[C@@H](O)[C@H](O)[C@H]6O)C(C)(C)[C@@H]5CC[C@@]4(C)[C@]3(C)CC[C@]21C` were, in that order, 4.40 and 47%.
Turning to `C[C@]1(C(=O)O)CC[C@]2(C)CC[C@]3(C)C(=CC[C@@H]4[C@@]5(C)CC[C@H](O[C@@H]6O[C@H](C(=O)O)[C@@H](O)[C@H](O)[C@H]6O[C@@H]6O[C@H](C(=O)O)[C@@H](O)[C@H](O)[C@H]6O)[C@](C)(CO)[C@@H]5CC[C@]43C)[C@H]2C1`, the pIC50 in test [1] was 4.40. The compound also gave an Activity in test [2] of 47%.
`C[C@]1(C(=O)O)CC[C@]2(C)CC[C@]3(C)C(=CC(=O)[C@@H]4[C@@]5(C)CC[C@H](O[C@@H]6O[C@H](C(=O)O)[C@@H](O)[C@H](O)[C@H]6O[C@@H]6O[C@H](C(=O)O)[C@@H](O)[C@H](O)[C@H]6O)[C@](C)(CO)[C@@H]5CC[C@]43C)[C@H]2C1` had a pIC50 in test [1] of 4.40. The Activity in test [2] is recorded as 47%.
The compound `CC(=O)O[C@H]1C[C@@](C)(C(=O)O)C[C@H]2C3=CC(=O)[C@H]4[C@]5(C)CC[C@@H](O[C@@H]6O[C@H](C(=O)O)[C@@H](O)[C@H](O)[C@H]6O[C@H]6O[C@@H](CO)[C@H](O)[C@@H](O)[C@@H]6O[C@H]6O[C@H](C)[C@@H](O)[C@H](O)[C@@H]6O)C(C)(C)[C@H]5CC[C@]4(C)[C@@]3(C)CC[C@]12C` showed a negative logarithm of the IC50 (pIC50) in test [1] of 4.40. The Activity in test [2] turned out to be 47%.
`CC1(C)[C@@H](O[C@@H]2O[C@H](C(=O)O)[C@@H](O)[C@H](O)[C@H]2O)CC[C@]2(C)[C@H]3C(=O)C=C4[C@H]5C[C@@](C)(C(=O)O)CC[C@]5(C)CC[C@@]4(C)[C@]3(C)CC[C@@H]12`: the pIC50 in test [1] is 4.40. The compound also registered an Activity in test [2] of 47%.
In the same order, the values of `CC(=O)O[C@H]1C[C@@](C)(C(=O)O)C[C@H]2C3=CC(=O)[C@H]4[C@]5(C)CC[C@@H](O[C@@H]6O[C@H](C(=O)O)[C@@H](O)[C@H](O)[C@H]6O[C@H]6O[C@@H](C(=O)O)[C@H](O)[C@@H](O)[C@@H]6O[C@H]6O[C@H](C)[C@@H](O)[C@H](O)[C@@H]6O)C(C)(C)[C@H]5CC[C@]4(C)[C@@]3(C)CC[C@]12C` are 4.40 and 47%.
For the compound `CC(C)=CCc1c(O)cc(O)c2c(=O)c(-c3ccc(O)c(O)c3)coc12` [GANCAONIN L], the inhibition (commonly the change of the read-out against control, counted positive when it falls) at 100 µM in test [2] (Influenza A virus, A/WSN/1933(H1N1), MDCK) was more than 30%.

The values are drawn from ChEMBL document CHEMBL3808312, “Bioactive Constituents of Glycyrrhiza uralensis (Licorice): Discovery of the Effective Components of a Traditional Herbal Medicine” (J Nat Prod, 2016).
